Measurements as given in ChEMBL document CHEMBL4011603, “Synthesis of clarithromycin ketolides chemically modified at the unreactive C10-methyl group” (2017).
Values after ≈ are worked out from the molar mass of the structure shown.

Columns and labels:
[1] = tested on: Streptococcus pneumoniae; test: Antibacterial activity against Streptococcus pneumoniae ATCC 4961 by broth microdilution method; format: functional
Method in brief: (§1)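 Standard broth microdilution; the endpoint is the minimal inhibitory concentration, reported in μg/mL. Clarithromycin is the reference macrolide. Strains are respiratory-pathogen isolates of S. pneumoniae and S. aureus.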

[2] = tested on: Streptococcus pneumoniae; test: Antibacterial activity against macrolide-resistant Streptococcus pneumoniae BAA1402 expressing mef gene by broth microdilution method; format: functional
Method in brief: (§2)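 Standard broth microdilution for MIC against respiratory-pathogen strains, reported in μg/mL, with clarithromycin included as the reference macrolide.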

[3] = tested on: Streptococcus pneumoniae; test: Antibacterial activity against macrolides/lincosamides/streptogramines resistant Streptococcus pneumoniae 3914 by broth microdilution method; format: functional; method in brief: as §2
[4] = tested on: Staphylococcus aureus; test: Antibacterial activity against Staphylococcus aureus ATCC 29213 by broth microdilution method; format: functional; method in brief: as §1
[5] = tested on: Staphylococcus aureus; test: Antibacterial activity against macrolide-resistant Staphylococcus aureus BAA976 expressing mef gene by broth microdilution method; format: functional; method in brief: as §2
[6] = tested on: Staphylococcus aureus; test: Antibacterial activity against inducibly macrolides/lincosamides/streptogramines-resistant Staphylococcus aureus BAA977 expressing erm gene by broth microdilution method; format: functional; method in brief: as §2
[7] = tested on: Staphylococcus aureus; test: Antibacterial activity against constitutively macrolides/lincosamides/streptogramines-resistant Staphylococcus aureus ND048910 expressing erm gene by broth microdilution method; format: functional; method in brief: as §2
[8] = tested on: Streptococcus pneumoniae; test: Antibacterial activity against macrolides/lincosamides/streptogramines-resistant Streptococcus pneumoniae BAA1407 expressing mef and erm genes by broth microdilution method

Compound	MIC [1] [µg/mL]	MIC [2] [µg/mL]	MIC [3] [µg/mL]	MIC [4] [µg/mL]	MIC [5] [µg/mL]	MIC [6] [µg/mL]	MIC [7] [µg/mL]	MIC [8] [µg/mL]
CC[C@H]1OC(=O)[C@H](C)C(=O)[C@H](C)[C@@H](O[C@@H]2O[C@H](C)C[C@H](N(C)C)[C@H]2OC(C)=O)[C@](C)(OC)C[C@@H](C)C(=O)[C@]2(CC=NN2)[C@H]2NC(=O)O[C@]12C	0.06 (≈ 0.0864 µM)	0.25 (≈ 0.36 µM)	16 (≈ 23 µM)	2 (≈ 2.88 µM)	2 (≈ 2.88 µM)	2 (≈ 2.88 µM)	> 128	64 (≈ 92.1 µM)
CC[C@H]1OC(=O)[C@H](C)C(=O)[C@H](C)[C@@H](O[C@@H]2O[C@H](C)C[C@H](N(C)C)[C@H]2O)[C@](C)(OC)C[C@@H](C)C(=O)[C@H](CNCc2ccccc2)[C@H]2N(C)C(=O)O[C@]12C	0.25 (≈ 0.342 µM)	1 (≈ 1.37 µM)	< 128	16 (≈ 21.9 µM)	32 (≈ 43.7 µM)	16 (≈ 21.9 µM)	> 64	64 (≈ 87.4 µM)
CC[C@H]1OC(=O)[C@H](C)C(=O)[C@H](C)[C@@H](O[C@@H]2O[C@H](C)C[C@H](N(C)C)[C@H]2OC(C)=O)[C@](C)(OC)C[C@@H](C)C(=O)[C@H](CNCc2ccccc2)[C@H]2NC(=O)O[C@@]21C	< 0.007	< 0.0072	64 (≈ 84.2 µM)	0.25 (≈ 0.329 µM)	0.5 (≈ 0.658 µM)	1 (≈ 1.32 µM)	> 64	
CCOC(=O)C(C[C@H]1C(=O)[C@H](C)C[C@@](C)(OC)[C@H](O[C@@H]2O[C@H](C)C[C@H](N(C)C)[C@H]2OC(C)=O)[C@@H](C)C(=O)[C@@H](C)C(=O)O[C@H](CC)[C@@]2(C)OC(=O)N[C@H]12)C(=O)OCC	0.06 (≈ 0.0738 µM)	0.125 (≈ 0.154 µM)	4 (≈ 4.92 µM)	0.25 (≈ 0.308 µM)	0.5 (≈ 0.615 µM)	0.5 (≈ 0.615 µM)	> 128	128 (≈ 157 µM)
C=C1C(=O)[C@H](C)C[C@@](C)(OC)[C@H](O[C@@H]2O[C@H](C)C[C@H](N(C)C)[C@H]2OC(C)=O)[C@@H](C)C(=O)[C@@H](C)C(=O)O[C@H](CC)[C@@]2(C)OC(=O)N(Cc3ccccc3)[C@H]12	< 0.07	0.125 (≈ 0.168 µM)	2 (≈ 2.69 µM)	1 (≈ 1.35 µM)	2 (≈ 2.69 µM)	2 (≈ 2.69 µM)	64 (≈ 86.1 µM)	64 (≈ 86.1 µM)
CC[C@H]1OC(=O)[C@H](C)C(=O)[C@H](C)[C@@H](O[C@@H]2O[C@H](C)C[C@H](N(C)C)[C@H]2OC(C)=O)[C@](C)(OC)C[C@@H](C)C(=O)[C@H](CNCc2cccnc2)[C@H]2NC(=O)O[C@@]21C	0.015 (≈ 0.0197 µM)	0.06 (≈ 0.0789 µM)	4 (≈ 5.26 µM)	1 (≈ 1.31 µM)	2 (≈ 2.63 µM)	4 (≈ 5.26 µM)	> 64	64 (≈ 84.1 µM)
CC[C@H]1OC(=O)[C@H](C)[C@@H](O)[C@H](C)[C@@H](O[C@@H]2O[C@H](C)C[C@H](N(C)C)[C@H]2OC(C)=O)[C@](C)(OC)C[C@@H](C)C(=O)/C(Cc2ccccc2)=C/[C@]1(C)O	0.25 (≈ 0.362 µM)	0.5 (≈ 0.725 µM)	64 (≈ 92.8 µM)	16 (≈ 23.2 µM)	16 (≈ 23.2 µM)	32 (≈ 46.4 µM)	> 64	> 64
C=C1C(=O)[C@H](C)C[C@@](C)(OC)[C@H](O[C@@H]2O[C@H](C)C[C@H](N(C)C)[C@H]2OC(C)=O)[C@@H](C)C(=O)[C@@H](C)C(=O)O[C@H](CC)[C@@]2(C)OC(=O)N[C@H]12	1 (≈ 1.53 µM)	2 (≈ 3.06 µM)	128 (≈ 196 µM)	32 (≈ 49 µM)	64 (≈ 98 µM)	64 (≈ 98 µM)	> 64	> 64
CC[C@H]1OC(=O)[C@H](C)[C@@H](O[C@H]2C[C@@](C)(OC)[C@@H](O)[C@H](C)O2)[C@H](C)[C@@H](O[C@@H]2O[C@H](C)C[C@H](N(C)C)[C@H]2O)[C@](C)(OC)C[C@@H](C)C(=O)[C@H](C)[C@@H](O)[C@]1(C)O [CLARITHROMYCIN]	0.015 (≈ 0.0201 µM)	2 (≈ 2.67 µM)	> 16	0.125 (≈ 0.167 µM)	64 (≈ 85.6 µM)	> 64	> 64	> 8
